ChEMBL document CHEMBL1127604 (J Med Chem, 1994)

What was measured:
[1] = molecular target: T1, 5-hydroxytryptamine receptor 1A (Rattus norvegicus, UniProt P19327); test: Binding affinity was measured against serotonin 5-hydroxytryptamine 1A receptor
T1 sequence (P19327 whole entry): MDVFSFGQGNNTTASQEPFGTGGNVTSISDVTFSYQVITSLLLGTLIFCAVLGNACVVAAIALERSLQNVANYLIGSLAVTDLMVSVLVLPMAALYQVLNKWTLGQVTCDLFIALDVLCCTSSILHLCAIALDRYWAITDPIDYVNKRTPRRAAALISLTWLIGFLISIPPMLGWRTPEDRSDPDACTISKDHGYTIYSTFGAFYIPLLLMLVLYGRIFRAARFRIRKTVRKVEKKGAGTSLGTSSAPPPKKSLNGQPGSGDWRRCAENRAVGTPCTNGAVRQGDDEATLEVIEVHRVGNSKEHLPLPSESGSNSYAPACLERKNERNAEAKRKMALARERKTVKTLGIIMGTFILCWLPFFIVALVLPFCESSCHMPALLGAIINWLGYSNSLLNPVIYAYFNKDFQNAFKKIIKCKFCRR
How it was run: (§1)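 Radioligand binding at 5-HT1A and 5-HT1D receptors, run by the group's earlier published protocol. Each value is the arithmetic mean of at least three independent determinations.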

[2] = molecular target: T2, 5-hydroxytryptamine receptor 1D (Rattus norvegicus, UniProt P28565); test: Inhibition of forskolin stimulated adenylate cyclase at 5-hydroxytryptamine 1D receptor; assay type: functional
T2 sequence (P28565 whole entry): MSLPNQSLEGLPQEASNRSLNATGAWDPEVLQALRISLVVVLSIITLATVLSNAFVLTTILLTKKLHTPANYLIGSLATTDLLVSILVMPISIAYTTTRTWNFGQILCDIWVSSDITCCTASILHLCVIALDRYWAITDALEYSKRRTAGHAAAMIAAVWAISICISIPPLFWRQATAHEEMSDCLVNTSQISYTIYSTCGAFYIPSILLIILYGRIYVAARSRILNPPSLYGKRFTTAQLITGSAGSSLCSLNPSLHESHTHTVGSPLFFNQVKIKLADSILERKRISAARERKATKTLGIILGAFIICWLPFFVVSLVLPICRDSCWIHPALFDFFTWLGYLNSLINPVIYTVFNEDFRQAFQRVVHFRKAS

[3] = molecular target: T2, 5-hydroxytryptamine receptor 1D; test: Binding affinity was measured against serotonin 5-hydroxytryptamine 1D receptor; how it was run: as §1
[4] = molecular target: T1, 5-hydroxytryptamine receptor 1A; test: Inhibition of forskolin stimulated adenylate cyclase at 5-hydroxytryptamine 1A receptor; assay type: functional
[5] = Selectivity value is the ratio between EC50 values of 5-HT1A and 5-HT1D receptors
[6] = Selectivity value is the ratio between IC50 values of 5-HT1A and 5-HT1D receptors

SMILES | IC50 [1] | EC50 [2] | IC50 [3] | EC50 [4] | Selectivity [5] | Selectivity [6]
CN(C)CCc1c[nH]c2ccc(Nc3ncccc3[N+](=O)[O-])cc12 | 73 nM | 2 nM | 10 nM | 170 nM | 85 | 7
CN1CCC(c2c[nH]c3ccc(Nc4ncccc4[N+](=O)[O-])cc23)C1 (stereo unspecified) | 320 nM | 2 nM | 15 nM | 885 nM | 440 | 21
O=[N+]([O-])c1cccnc1Nc1ccc2[nH]cc(C[C@H]3CCCN3)c2c1 | 120 nM | 1.3 nM | 6.2 nM | 220 nM | 170 | 19
CNS(=O)(=O)Cc1ccc2[nH]cc(CCN(C)C)c2c1 | 640 nM |  |  | 1300 nM |  | 
CN1CCC[C@@H]1Cc1c[nH]c2ccc(Nc3ncccc3[N+](=O)[O-])cc12 | 33 nM | 1.3 nM | 3.1 nM | 47 nM | 36 | 11
